Converted amounts (≈) assume the structure as drawn.
Legend:
[1] = Cytotoxicity against mouse L929 cells after 1 hr at pH 7 by Dojindo cell proliferation assay; assay type: cell-based
Procedure, shortened: (§1)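 L929 mouse fibroblasts exposed to test article for 1 h in test solution at pH 7, or at pH 4 where flagged. Compound then removed and cells incubated overnight. Viability read with Dojindo cell proliferation assay; CT50 reported in mM.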

[2] = tested on: Candida albicans; assay: Antifungal activity against Candida albicans ATCC 10231 at pH 7 by CLSI M26A method; assay type: functional
Procedure, shortened: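 Modified CLSI M26-A method with phosphate-buffered saline (pH 7) in place of Mueller–Hinton broth and compound contact shortened to 1 h. The read-out was the minimum fungicidal concentration (MFC).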

[3] = tested on: Escherichia coli; assay: Antibacterial activity against Escherichia coli ATCC 25922 at pH 7 by CLSI M26A method; assay type: functional
Procedure, shortened: (§2)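 Modified CLSI M26-A bactericidal method in which phosphate-buffered saline (pH 7) replaced Mueller–Hinton broth and compound contact was cut to 1 h. The read-out was the minimum bactericidal concentration (MBC).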

[4] = tested on: Staphylococcus aureus; assay: Antibacterial activity against Staphylococcus aureus ATCC 29213 at pH 7 by CLSI M26A method; assay type: functional; procedure, shortened: as §2
[5] = Therapeutic index, ratio of CT50 for mouse L929 cells to Escherichia coli ATCC 25922; assay type: cell-based; settings: pooled result: one value given for 2 cell lines, strains, targets or settings, read-out: TI
[6] = Therapeutic index, ratio of CT50 for mouse L929 cells to Candida albicans ATCC 10231; assay type: cell-based; settings: read-out: TI
Procedure, shortened: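 Antifungal index is the L929 CT50 (1 h exposure, overnight recovery, Dojindo viability) divided by the MFC against C. albicans. MFC is from a modified CLSI M26-A method: phosphate-buffered saline pH 7 in place of Mueller–Hinton broth, 1 h compound residence.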

[7] = Cytotoxicity against mouse L929 cells after 1 hr at pH 4 by Dojindo cell proliferation assay; assay type: cell-based; procedure, shortened: as §1

## CC1(CS(=O)(=O)CCCC(=O)O)COC(=O)N1Cl (configuration not stated)
[1]
  CC50 at 1 h: 520 µM
[2]
  MFC: > 1020 mg/L
[3]
  MBC: 16 mg/L (≈ 53.4 µM)
[4]
  MBC: 8 mg/L (≈ 26.7 µM)
[5]
  selectivity ratio: 14

## CC1(C)C(C[N+](C)(C)C)OC(=O)N1Cl.[Cl-] (configuration not stated)
[1]
  CC50 at 1 h: 690 µM
[2]
  MFC: 64 mg/L
[3]
  MBC: 16 mg/L
[4]
  MBC: 32 mg/L
[5]
  selectivity ratio: 7.6
[6]
  selectivity ratio: 2.7

## CC1(CS(=O)(=O)[O-])COC(=O)N1Cl.[Na+] (configuration not stated)
[1]
  CC50 at 1 h: 800 µM
[2]
  MFC: 1020 mg/L
[3]
  MBC: 256 mg/L
[4]
  MBC: 128 mg/L
[5]
  selectivity ratio: 1.4
[6]
  selectivity ratio: 0.25

## CC1(C[N+](C)(C)C)COC(=O)N1Cl.[Cl-] (configuration not stated)
[2]
  MFC: 16 mg/L
[3]
  MBC: 2 mg/L
[4]
  MBC: 4 mg/L

## CC1(CS(=O)(=O)CCS(=O)(=O)[O-])COC(=O)N1Cl.[Na+] (configuration not stated)
[1]
  CC50 at 1 h: 600 µM
[2]
  MFC: 128 mg/L
[3]
  MBC: 16 mg/L
[4]
  MBC: 32 mg/L
[5]
  selectivity ratio: 8.5
[6]
  selectivity ratio: 1.5

## CC1(C)COC(=O)N1Cl
[1]
  CC50 at 1 h: 70 µM
[2]
  MFC: 512 mg/L (≈ 3420 µM)
[3]
  MBC: 1 mg/L (≈ 6.69 µM)
[4]
  MBC: 4 mg/L (≈ 26.7 µM)
[5]
  selectivity ratio: 5.2
[6]
  selectivity ratio: 0.02

## C[N+]1(C)CCC2(CC1)CN(Cl)C(=O)O2.[Cl-]
[7]
  CC50 at 1 h: 700 µM
[2]
  MFC: 256 mg/L
[3]
  MBC: 16 mg/L
[4]
  MBC: 32 mg/L
[5]
  selectivity ratio: 7.9
[6]
  selectivity ratio: 0.7

## CC[N+](C)(C)CC1(C)COC(=O)N1Cl.[Cl-] (configuration not stated)
[7]
  CC50 at 1 h: 860 µM
[2]
  MFC: 8 mg/L
[3]
  MBC: 2 mg/L
[4]
  MBC: 4 mg/L
[5]
  selectivity ratio: 78
[6]
  selectivity ratio: 28

## CCC[N+](C)(C)CC1(C)COC(=O)N1Cl.[Cl-] (configuration not stated)
[7]
  CC50 at 1 h: 900 µM
[2]
  MFC: 8 mg/L
[3]
  MBC: 2 mg/L
[4]
  MBC: 2 mg/L
[5]
  selectivity ratio: 122
[6]
  selectivity ratio: 31

## CC1(C[N+]2(C)CCCC2)COC(=O)N1Cl.[Cl-] (configuration not stated)
[7]
  CC50 at 1 h: 1130 µM
[2]
  MFC: 16 mg/L
[3]
  MBC: 4 mg/L
[4]
  MBC: 4 mg/L
[5]
  selectivity ratio: 76
[6]
  selectivity ratio: 19

## CC1(C)C(CS(=O)(=O)[O-])OC(=O)N1Cl.[Na+] (configuration not stated)
[1]
  CC50 at 1 h: 4300 µM
[2]
  MFC: 1020 mg/L
[3]
  MBC: 256 mg/L
[4]
  MBC: 512 mg/L
[5]
  selectivity ratio: 2.9
[6]
  selectivity ratio: 1

Source: ChEMBL document CHEMBL1770087, “Novel 3-chlorooxazolidin-2-ones as antimicrobial agents” (Bioorg Med Chem Lett, 2011)
